Results published in ChEMBL document CHEMBL4145462, “Nitrogen-containing ecdysteroid derivatives vs. multi-drug resistance in cancer: Preparation and antitumor activity of oximes, oxime ethers and a lactam” (Eur J Med Chem, 2018).

Columns and labels:
HeLa = experiment: Antiproliferative activity against human HeLa cells after 72 hrs by MTT assay; assay type: functional, cell-based
Outline: (§1)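 Cells grown in MEM with 10% FCS, 1% non-essential amino acids and 1% penicillin-streptomycin. Seeded at 5000 cells/well, exposed to 0.1–30.0 µM compound for 72 h. MTT (5 mg/ml solution) was then added for 4 h, formazan dissolved in DMSO, and absorbance read at 545 nm. Cisplatin served as positive control. IC50 came from sigmoidal dose–response fits (log inhibitor vs normalized response, variable slope).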

SiHa = experiment: Antiproliferative activity against human SiHa cells after 72 hrs by MTT assay; assay type: functional, cell-based; outline: as §1
MDA-MB-231 = experiment: Antiproliferative activity against human MDA-MB-231 cells after 72 hrs by MTT assay; assay type: functional, cell-based; settings: MDA-MB-231, 72 h; outline: as §1
MCF7 = experiment: Antiproliferative activity against human MCF7 cells after 72 hrs by MTT assay; assay type: functional, cell-based; settings: MCF7, 72 h; outline: as §1
[1] = Cytotoxicity against mouse L5178 cells after 48 hrs by MTT assay; assay type: functional, cell-based; settings: L5178, 48 h
Outline: (§2)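 Parental mouse lymphoma L5178 and the MDR line made by pHa MDR1/A retrovirus transfection, selected with 60 µg/L colchicine. Grown in McCoy's 5A with horse serum at 37°C, 5% CO2. 5 x 10^4 cells/well, serial compound dilutions, 48 h. MTT added to 0.5 mg/mL final for 4 h, then 10% SDS in 0.01 M HCl overnight, OD read at 540 and 630 nm. IC50 taken as median cytotoxic activity (Dm) from control lanes of checkerboard plates, n=2.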

[2] = Cytotoxicity against mouse L5178 cells expressing human ABCB1 after 48 hrs by MTT assay; assay type: functional, cell-based; settings: L5178, 48 h; outline: as §2
ABCB1 (P-glycoprotein) [3] = target: T1, ABCB1 (P-glycoprotein) (Homo sapiens, UniProt P08183); experiment: Inhibition of human ABCB1 expressed in mouse L5178 cells assessed as increase in rhodamine-123 accumulation at 2 uM after 10 mins by flow cytometric analysis relative to control; assay type: cell-based; settings: mouse L5178 cells expressing human ABCB1, probe rhodamine-123
T1 sequence (P08183 whole entry): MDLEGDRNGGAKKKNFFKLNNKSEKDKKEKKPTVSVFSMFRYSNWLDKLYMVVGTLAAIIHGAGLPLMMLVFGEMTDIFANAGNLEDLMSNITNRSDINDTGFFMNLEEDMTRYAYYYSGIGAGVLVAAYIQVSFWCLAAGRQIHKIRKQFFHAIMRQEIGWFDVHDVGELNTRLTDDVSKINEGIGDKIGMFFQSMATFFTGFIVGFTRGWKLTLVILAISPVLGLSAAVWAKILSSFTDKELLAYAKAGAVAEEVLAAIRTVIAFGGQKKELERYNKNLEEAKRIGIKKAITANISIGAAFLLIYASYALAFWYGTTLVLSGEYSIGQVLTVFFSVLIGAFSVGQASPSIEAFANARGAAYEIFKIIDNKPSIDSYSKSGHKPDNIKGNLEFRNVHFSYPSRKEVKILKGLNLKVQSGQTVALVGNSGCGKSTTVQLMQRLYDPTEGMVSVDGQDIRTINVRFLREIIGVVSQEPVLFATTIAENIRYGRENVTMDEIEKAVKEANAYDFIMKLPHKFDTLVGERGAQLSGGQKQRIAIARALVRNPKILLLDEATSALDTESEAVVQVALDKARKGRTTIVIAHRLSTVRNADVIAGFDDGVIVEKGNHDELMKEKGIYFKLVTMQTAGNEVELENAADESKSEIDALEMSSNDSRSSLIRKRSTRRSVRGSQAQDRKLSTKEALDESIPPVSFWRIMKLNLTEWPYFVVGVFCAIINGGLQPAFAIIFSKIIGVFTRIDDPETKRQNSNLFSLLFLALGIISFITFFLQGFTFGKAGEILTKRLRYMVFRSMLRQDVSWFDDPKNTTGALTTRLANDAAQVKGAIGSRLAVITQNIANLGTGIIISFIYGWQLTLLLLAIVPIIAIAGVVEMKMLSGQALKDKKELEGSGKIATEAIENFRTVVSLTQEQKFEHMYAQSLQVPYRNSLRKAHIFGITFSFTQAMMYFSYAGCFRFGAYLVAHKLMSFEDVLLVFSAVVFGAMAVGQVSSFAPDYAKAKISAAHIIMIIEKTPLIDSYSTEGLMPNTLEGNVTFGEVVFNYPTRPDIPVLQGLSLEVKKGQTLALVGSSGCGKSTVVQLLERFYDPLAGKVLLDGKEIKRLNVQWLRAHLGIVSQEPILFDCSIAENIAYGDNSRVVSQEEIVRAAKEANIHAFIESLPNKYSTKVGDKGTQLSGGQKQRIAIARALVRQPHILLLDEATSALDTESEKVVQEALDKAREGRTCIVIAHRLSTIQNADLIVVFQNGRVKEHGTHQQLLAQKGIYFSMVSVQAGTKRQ
Outline: (§3)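 Cells at 2 × 10^6/mL were preincubated 10 min with compound. Rhodamine 123 then added to 5.2 µM final, 20 min at 37 °C. Cells washed twice in PBS, resuspended and read by flow cytometry. Percent inhibition was scaled between MDR-cell accumulation (0%) and parental L5178 accumulation (100%). Controls: 100 nM tariquidar (positive) and 2% DMSO (negative).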

ABCB1 (P-glycoprotein) [4] = target: T1, ABCB1 (P-glycoprotein); experiment: Inhibition of human ABCB1 expressed in mouse L5178 cells assessed as increase in rhodamine-123 accumulation at 20 uM after 10 mins by flow cytometric analysis relative to control; assay type: cell-based; settings: mouse L5178 cells expressing human ABCB1, probe rhodamine-123; outline: as §3
[5] = Synergistic cytotoxicity against mouse L5178 cells assessed as combination index at ED50 using 150:1 test compound to doxorubicin ratio after 48 hrs by MTT-based checkerboard microplate method; assay type: functional
Outline: (§4)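 Checkerboard microplate combinations of compound with doxorubicin at constant molar ratios. 5 × 10^4 cells/well in McCoy's 5A, 48 h at 37°C, 5% CO2. MTT added to 0.5 mg/mL final for 4 h, SDS/HCl overnight, OD read at 540 and 630 nm. Combination indices derived per ratio for 50%, 75% and 90% growth inhibition by median-effect analysis.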

[6] = Synergistic cytotoxicity against mouse L5178 cells expressing human ABCB1 assessed as combination index at ED50 using 15:1 test compound to doxorubicin ratio after 48 hrs by MTT-based checkerboard microplate method; assay type: functional; outline: as §4
[7] = Synergistic cytotoxicity against mouse L5178 cells assessed as combination index at ED75 using 150:1 test compound to doxorubicin ratio after 48 hrs by MTT-based checkerboard microplate method; assay type: functional; outline: as §4
[8] = Synergistic cytotoxicity against mouse L5178 cells assessed as combination index at ED90 using 150:1 test compound to doxorubicin ratio after 48 hrs by MTT-based checkerboard microplate method; assay type: functional; outline: as §4
[9] = Synergistic cytotoxicity against mouse L5178 cells expressing human ABCB1 assessed as combination index at ED75 using 15:1 test compound to doxorubicin ratio after 48 hrs by MTT-based checkerboard microplate method; assay type: functional; outline: as §4
[10] = Synergistic cytotoxicity against mouse L5178 cells expressing human ABCB1 assessed as combination index at ED90 using 15:1 test compound to doxorubicin ratio after 48 hrs by MTT-based checkerboard microplate method; assay type: functional; outline: as §4
[11] = Synergistic cytotoxicity against mouse L5178 cells expressing human ABCB1 assessed as combination index at ED50 using 30:1 test compound to doxorubicin ratio after 48 hrs by MTT-based checkerboard microplate method; assay type: functional; outline: as §4
[12] = Synergistic cytotoxicity against mouse L5178 cells expressing human ABCB1 assessed as combination index at ED75 using 30:1 test compound to doxorubicin ratio after 48 hrs by MTT-based checkerboard microplate method; assay type: functional; outline: as §4
[13] = Synergistic cytotoxicity against mouse L5178 cells expressing human ABCB1 assessed as combination index at ED90 using 30:1 test compound to doxorubicin ratio after 48 hrs by MTT-based checkerboard microplate method; assay type: functional; outline: as §4
[14] = Synergistic cytotoxicity against mouse L5178 cells expressing human ABCB1 assessed as combination index at ED50 using 7.5:1 test compound to doxorubicin ratio after 48 hrs by MTT-based checkerboard microplate method; assay type: functional; outline: as §4
[15] = Synergistic cytotoxicity against mouse L5178 cells expressing human ABCB1 assessed as combination index at ED75 using 7.5:1 test compound to doxorubicin ratio after 48 hrs by MTT-based checkerboard microplate method; assay type: functional; outline: as §4
[16] = Synergistic cytotoxicity against mouse L5178 cells expressing human ABCB1 assessed as combination index at ED90 using 7.5:1 test compound to doxorubicin ratio after 48 hrs by MTT-based checkerboard microplate method; assay type: functional; outline: as §4
[17] = Synergistic cytotoxicity against mouse L5178 cells assessed as combination index at ED50 using 37.5:1 test compound to doxorubicin ratio after 48 hrs by MTT-based checkerboard microplate method; assay type: functional; outline: as §4
[18] = Synergistic cytotoxicity against mouse L5178 cells assessed as combination index at ED75 using 37.5:1 test compound to doxorubicin ratio after 48 hrs by MTT-based checkerboard microplate method; assay type: functional; outline: as §4
[19] = Synergistic cytotoxicity against mouse L5178 cells assessed as combination index at ED90 using 37.5:1 test compound to doxorubicin ratio after 48 hrs by MTT-based checkerboard microplate method; assay type: functional; outline: as §4
[20] = Synergistic cytotoxicity against mouse L5178 cells assessed as combination index at ED50 using 75:1 test compound to doxorubicin ratio after 48 hrs by MTT-based checkerboard microplate method; assay type: functional; outline: as §4
[21] = Synergistic cytotoxicity against mouse L5178 cells assessed as combination index at ED75 using 75:1 test compound to doxorubicin ratio after 48 hrs by MTT-based checkerboard microplate method; assay type: functional; outline: as §4
[22] = Synergistic cytotoxicity against mouse L5178 cells assessed as combination index at ED90 using 75:1 test compound to doxorubicin ratio after 48 hrs by MTT-based checkerboard microplate method; assay type: functional; outline: as §4
[23] = Synergistic cytotoxicity against mouse L5178 cells expressing human ABCB1 assessed as combination index at ED50 using 60:1 test compound to doxorubicin ratio after 48 hrs by MTT-based checkerboard microplate method; assay type: functional; outline: as §4
[24] = Synergistic cytotoxicity against mouse L5178 cells expressing human ABCB1 assessed as combination index at ED75 using 60:1 test compound to doxorubicin ratio after 48 hrs by MTT-based checkerboard microplate method; assay type: functional; outline: as §4
[25] = Synergistic cytotoxicity against mouse L5178 cells expressing human ABCB1 assessed as combination index at ED90 using 60:1 test compound to doxorubicin ratio after 48 hrs by MTT-based checkerboard microplate method; assay type: functional; outline: as §4
[26] = Synergistic cytotoxicity against mouse L5178 cells assessed as combination index at ED50 using 300:1 test compound to doxorubicin ratio after 48 hrs by MTT-based checkerboard microplate method; assay type: functional; outline: as §4
[27] = Synergistic cytotoxicity against mouse L5178 cells assessed as combination index at ED75 using 300:1 test compound to doxorubicin ratio after 48 hrs by MTT-based checkerboard microplate method; assay type: functional; outline: as §4
[28] = Synergistic cytotoxicity against mouse L5178 cells assessed as combination index at ED90 using 300:1 test compound to doxorubicin ratio after 48 hrs by MTT-based checkerboard microplate method; assay type: functional; outline: as §4
[29] = Synergistic cytotoxicity against mouse L5178 cells assessed as combination index at ED50 using 600:1 test compound to doxorubicin ratio after 48 hrs by MTT-based checkerboard microplate method; assay type: functional; outline: as §4
[30] = Synergistic cytotoxicity against mouse L5178 cells assessed as combination index at ED75 using 600:1 test compound to doxorubicin ratio after 48 hrs by MTT-based checkerboard microplate method; assay type: functional; outline: as §4
[31] = Synergistic cytotoxicity against mouse L5178 cells assessed as combination index at ED90 using 600:1 test compound to doxorubicin ratio after 48 hrs by MTT-based checkerboard microplate method; assay type: functional; outline: as §4

Structure (SMILES) | inhibition at 10 min, 2 µM (ABCB1 (P-glycoprotein) [3]) | inhibition at 10 min, 20 µM (ABCB1 (P-glycoprotein) [4]) | IC50 [1] | IC50 [2] | CI [5] | CI [6] | CI [7] | CI [8] | CI [9] | CI [10] | CI [11] | CI [12] | CI [13] | CI [23] | CI [24] | CI [25] | CI [26] | CI [27] | CI [28] | CI [29] | further results
C=CCO/N=C1\C=C2[C@H](CC[C@]3(C)[C@@H]([C@@]4(C)OC(C)(C)O[C@@H]4CCC(C)(C)O)CC[C@@]23O)[C@@]2(C)C[C@@H]3OC(C)(C)O[C@@H]3C[C@@H]12 | 21% | 89.4% | 31.5 µM | 51.9 µM | 1.03 | 0.17 | 0.81 | 0.69 | 0.13 | 0.13 | 0.17 | 0.18 | 0.21 | 0.24 | 0.26 | 0.31 | 1.22 | 1.12 | 1.11 | 1.19 | IC50 (HeLa): 15.6 µM; IC50 (SiHa): 25.5 µM; IC50 (MDA-MB-231): 21.4 µM; IC50 (MCF7): 13.6 µM; CI [17]: 1.95; CI [18]: 1.28; CI [19]: 0.89; CI [20]: 1.35; CI [21]: 1.27; CI [22]: 1.27; CI [30]: 1.08; CI [31]: 1.05
CC(C)(O)CC[C@H]1OC(C)(C)O[C@]1(C)[C@H]1CC[C@@]2(O)C3=CC(=O)[C@@H]4C[C@H]5OC(C)(C)O[C@H]5C[C@]4(C)[C@H]3CC[C@]12C | 2.54% | 20.9% | 110 µM | 97.7 µM |  |  |  |  |  |  |  |  |  |  |  |  |  |  |  |  | 
COc1cccc2c1C(=O)c1c(O)c3c(c(O)c1C2=O)C[C@@](O)(C(=O)CO)C[C@@H]3O[C@H]1C[C@H](N)[C@H](O)[C@H](C)O1 [DOXORUBICIN] |  |  | 0.08 µM | 4.49 µM |  |  |  |  |  |  |  |  |  |  |  |  |  |  |  |  | 

Second part, led by results:

inhibition at 10 min, 2 µM (ABCB1 (P-glycoprotein) [3]) | inhibition at 10 min, 20 µM (ABCB1 (P-glycoprotein) [4]) | Structure (SMILES) | IC50 [1] | IC50 [2] | CI [5] | CI [6] | CI [7] | CI [8] | CI [9] | CI [10] | CI [11] | CI [12] | CI [13] | CI [23] | CI [24] | CI [25] | CI [26] | CI [27] | CI [28] | CI [29] | further results
1.16% | 4.27% | CC(C)(O)CC[C@H]1OC(C)(C)O[C@]1(C)[C@H]1CC=C2C3=CC(=O)N[C@@H]4C[C@H]5OC(C)(C)O[C@H]5C[C@]4(C)[C@H]3CC[C@@]21C | 63.4 µM | 72.4 µM | 0.4 | 0.2 | 0.42 | 0.46 | 0.12 | 0.09 | 0.18 | 0.13 | 0.11 | 0.2 | 0.17 | 0.15 | 0.43 | 0.46 | 0.5 | 0.58 | IC50 (HeLa): > 30 µM; IC50 (SiHa): > 30 µM; IC50 (MDA-MB-231): > 30 µM; IC50 (MCF7): > 30 µM; CI [14]: 0.24; CI [15]: 0.15; CI [16]: 0.1; CI [17]: 0.57; CI [18]: 0.51; CI [19]: 0.46; CI [20]: 0.62; CI [21]: 0.52; CI [22]: 0.43; CI [30]: 0.63; CI [31]: 0.67
10.6% | 83% | CC(C)(O)CC[C@H]1OC(C)(C)O[C@]1(C)[C@H]1CC=C2C3=C/C(=N\O)[C@@H]4C[C@H]5OC(C)(C)O[C@H]5C[C@]4(C)[C@H]3CC[C@@]21C | 20.9 µM | 24.6 µM | 0.8 | 0.26 | 0.79 | 0.78 | 0.16 | 0.12 | 0.25 | 0.19 | 0.16 | 0.34 | 0.29 | 0.27 | 1.18 | 1.11 | 1.04 | 1.1 | CI [30]: 1.11; CI [31]: 1.13
7.15% | 81.1% | CC(C)(O)CC[C@H]1OC(C)(C)O[C@]1(C)[C@H]1CC=C2C3=C/C(=N/O)[C@@H]4C[C@H]5OC(C)(C)O[C@H]5C[C@]4(C)[C@H]3CC[C@@]21C | 34.2 µM | 28.4 µM | 0.98 | 0.98 | 0.76 | 0.61 | 0.25 | 0.27 | 0.32 | 0.25 | 0.2 | 0.42 | 0.34 | 0.28 | 1.14 | 1.17 | 1.25 | 1.01 | CI [30]: 0.94; CI [31]: 0.91
